Data set [1] has as its system thyroid cancer cell lines and xenograft models. As to conditions: preclinical studies in DTC; cited from earlier work.
The nature of data set [2]: Plasma pharmacokinetics in DTC expansion cohort. Type of data set: in vivo, human. As to conditions: steady-state trough. An outline of the steps:
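Oral once-daily dosing in patients, 28-day cycles. The VEGFR inhibitor was profiled over 0–24 h after the first dose (C1D1). Troughs for both drugs were taken on C1D15 and at the second biopsy (C2D1 ± 48 h). Plasma was acetonitrile-extracted and run by positive-ESI LC-MS/MS: MEK inhibitor range 1–200 ng/mL; VEGFR inhibitor range 0.010–1 μg/mL, with 1:100 dilution up to 100 μg/mL. Noncompartmental analysis: Cmax observed, AUC by linear trapezoidal rule, Css,min averaged from both troughs.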

In data set [3] the test system is progressive radioiodine refractory DTC. As to conditions: cited from earlier work.
Another data set relates to DTC. As to conditions: study of 20 patients; cited from earlier work.

The text below walks through data of paper PMC7038784 (Clinical cancer research : an official journal of the …, 2019).

As to `Cc1ccc(Nc2nccc(N(C)c3ccc4c(C)n(C)nc4c3)n2)cc1S(N)(=O)=O` [pazopanib], the “effect on p-ERK” value in data set [1] is recorded as “paradoxical upregulation of p-ERK”. Moreover, the “Css,min” value in data set [2] (pazopanib 800 mg with trametinib 2 mg daily) came out at 33800 ± 17300 ng/mL. In addition, in data set [3] (5/11 patients as printed), the “PR rate, papillary thyroid cancer” value is 33%. Further, the “PR rate, follicular thyroid cancer” value in data set [3] (8/11) is 73%. Besides, in data set [3] (single-agent pazopanib, DTC overall), the “RECIST partial response (PR) rate” value was 49%. For the same compound, the “median PFS” value in data set [3] (single-agent pazopanib) was 360 days.
For the compound `Cn1cnc2c(F)c(Nc3ccc(Br)cc3Cl)c(C(=O)NOCCO)cc21` [Selumetinib], in the data set with DTC, the “PRs, patients” value was “five” and the “stable disease, patients” value was “three”.
Turning to `CC(=O)Nc1cccc(-n2c(=O)n(C3CC3)c(=O)c3c(Nc4ccc(I)cc4F)n(C)c(=O)c(C)c32)c1` [trametinib], in data set [2] (trametinib 2 mg with pazopanib 800 mg daily), the “Css,min” value was found to be 18.7 ± 6.6 ng/mL.
